A short description of data set [1]: Clearance in rhesus monkey at 0.4 mg/kg, iv. The data set is classed as ADME, organism-based, Macaca mulatta. Also on record: dose 0.4 mg/kg, route intravenous. Conditions: in vivo.
In data set [2] the target is Voltage-gated inwardly rectifying potassium channel KCNH2 (Homo sapiens, UniProt Q12809).
Data set [3] can be described thus: Volume of distribution at steady state in rhesus monkey at 0.4 mg/kg, iv. The data set is classed as ADME, organism-based, Macaca mulatta. Set-up: dose 0.4 mg/kg, route intravenous. Conditions: in vivo, read-out: Vdss.
Data set [4] deals with A2780. In words: Induction of mitotic arrest in human A2780 cells expressing MDR1 after 16 hrs. The data set is classed as functional, cell-based. The following applies: A2780, 16 h.
Data set [5] is described as follows: Half life in rhesus monkey at 0.4 mg/kg, iv. The data set is classed as ADME, organism-based, Macaca mulatta. Set-up: dose 0.4 mg/kg, route intravenous. The following applies: in vivo.
Data set [6] is filed under the species Mus musculus. In words: Toxicity in naive mouse assessed as neutopenia after 6 days. Format: organism-based. Conditions: in vivo, 144 h. In outline:
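Naive mice dosed under protocols varying dose, vehicle and frequency, with survival as the end point; peripheral blood counts, including neutrophils, followed after dosing.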

For data set [7], the target named is T1, Kinesin-like protein KIF2C (Homo sapiens, UniProt Q99661).
T1 sequence (Q99661 whole entry): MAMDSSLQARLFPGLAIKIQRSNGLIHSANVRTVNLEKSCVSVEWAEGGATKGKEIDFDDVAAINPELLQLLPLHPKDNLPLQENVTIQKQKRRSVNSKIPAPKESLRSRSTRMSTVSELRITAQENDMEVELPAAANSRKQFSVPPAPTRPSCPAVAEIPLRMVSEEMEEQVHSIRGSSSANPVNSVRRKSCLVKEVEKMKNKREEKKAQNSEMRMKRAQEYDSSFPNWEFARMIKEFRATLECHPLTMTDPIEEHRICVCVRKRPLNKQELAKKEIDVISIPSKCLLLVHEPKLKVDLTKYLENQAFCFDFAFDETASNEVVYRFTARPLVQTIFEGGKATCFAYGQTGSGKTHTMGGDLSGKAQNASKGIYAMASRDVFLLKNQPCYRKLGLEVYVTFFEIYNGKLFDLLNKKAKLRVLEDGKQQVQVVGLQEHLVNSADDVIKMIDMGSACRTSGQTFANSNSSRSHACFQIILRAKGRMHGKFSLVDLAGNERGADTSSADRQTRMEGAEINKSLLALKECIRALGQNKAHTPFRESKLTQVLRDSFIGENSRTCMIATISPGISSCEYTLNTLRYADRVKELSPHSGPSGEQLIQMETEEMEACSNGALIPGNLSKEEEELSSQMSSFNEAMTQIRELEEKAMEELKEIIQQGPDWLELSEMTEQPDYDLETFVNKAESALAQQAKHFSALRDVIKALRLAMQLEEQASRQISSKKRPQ
The experiment in a line: Inhibition of cloned human MCAK.

Data set [8] in a line: Volume of distribution at steady state in rat at 1 mg/kg, iv. The data set is classed as ADME, organism-based. Conditions: in vivo, read-out: Vdss. Set-up: dose 1 mg/kg, route intravenous.
For data set [9], the system named is PTX10. In words: Inhibition of tumor growth in paclitaxel-resistant human PTX10 cells carries tubulin mutation xenografted clr:NU/NU-nuBR mouse assessed as change in tumor volume at 100 mg/kg, sc administered q4d x 3 dosing schedule relative to control. (In general: A xenograft is tissue or cells of one species grown in another, often human tumour cells in immunodeficient mice.)

The subject of data set [10] is KB-v. The experiment in a line: Inhibition of tumor growth in human KB-v cells expressing MDR1 xenografted clr:NU/NU-nuBR mouse assessed as change in tumor volume at 40 mg/kg, sc administered qd x 1 dosing schedule relative to control.
A short description of data set [11]: Volume of distribution at steady state in dog at 0.4 mg/kg, iv. The following applies: in vivo, read-out: Vdss. Set-up: dose 0.4 mg/kg, route intravenous. The data set is classed as ADME, organism-based, Canis lupus familiaris.
The subject of data set [12] is A2780. In words: Inhibition of tumor growth in human A2780 cells xenografted clr:NU/NU-nuBR mouse assessed as change in tumor volume at 100 mg/kg, sc administered q4d x 3 dosing schedule.
Data set [13] deals with Rattus norvegicus. In words: Acute toxicity in rat at 15 mg/kg, iv. Also on record: dose 15 mg/kg, route intravenous. Format: organism-based. Conditions: in vivo.
The target of data set [14] is Centromere-associated protein E (Homo sapiens, UniProt Q02224). The experiment in a line: Inhibition of cloned human CENP-E.
The nature of data set [15]: Half life in dog at 0.4 mg/kg, iv. Format: ADME, organism-based, Canis lupus familiaris. Set-up: dose 0.4 mg/kg, route intravenous. Conditions: in vivo.
Data set [16] deals with T2, Kinesin-1 heavy chain (Homo sapiens, UniProt P33176).
T2 sequence (P33176 whole entry): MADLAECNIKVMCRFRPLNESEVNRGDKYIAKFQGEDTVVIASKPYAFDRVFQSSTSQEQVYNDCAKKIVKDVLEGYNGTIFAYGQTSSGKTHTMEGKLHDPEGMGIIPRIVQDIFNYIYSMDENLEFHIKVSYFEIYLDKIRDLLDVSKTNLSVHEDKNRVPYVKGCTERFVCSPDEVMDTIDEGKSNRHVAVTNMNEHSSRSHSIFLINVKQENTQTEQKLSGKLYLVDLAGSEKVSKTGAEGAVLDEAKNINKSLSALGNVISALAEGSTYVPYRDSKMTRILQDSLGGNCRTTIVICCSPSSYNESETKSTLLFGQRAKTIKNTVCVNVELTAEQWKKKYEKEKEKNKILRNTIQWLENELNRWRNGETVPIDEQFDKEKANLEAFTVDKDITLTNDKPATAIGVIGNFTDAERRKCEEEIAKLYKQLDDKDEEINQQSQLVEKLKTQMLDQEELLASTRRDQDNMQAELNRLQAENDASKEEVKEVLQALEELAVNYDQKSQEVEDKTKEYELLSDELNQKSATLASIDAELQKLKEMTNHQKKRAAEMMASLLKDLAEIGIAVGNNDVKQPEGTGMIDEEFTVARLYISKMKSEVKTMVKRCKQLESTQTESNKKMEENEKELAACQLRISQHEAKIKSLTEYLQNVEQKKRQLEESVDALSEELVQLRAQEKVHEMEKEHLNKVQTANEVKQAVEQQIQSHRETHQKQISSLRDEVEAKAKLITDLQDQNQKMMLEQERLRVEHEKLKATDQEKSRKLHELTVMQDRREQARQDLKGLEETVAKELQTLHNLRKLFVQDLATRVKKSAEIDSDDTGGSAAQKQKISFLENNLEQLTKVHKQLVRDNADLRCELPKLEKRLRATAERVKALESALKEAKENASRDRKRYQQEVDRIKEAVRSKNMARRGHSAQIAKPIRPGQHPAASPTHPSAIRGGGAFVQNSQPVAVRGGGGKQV
In words: Inhibition of cloned human uKHC.

Data set [17] concerns the target Kinesin-like protein KIF14 (Homo sapiens, UniProt Q15058). The experiment in a line: Inhibition of cloned human Kif14.
Data set [18] is described as follows: Ratio of IC50 for induction of mitotic arrest in human […] to IC50 for induction of mitotic arrest in […] human KB-V-1 cells. Format: functional. In outline:
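Phospho-nucleolin mitotic-arrest assay in parental KB-3-1 and MDR1-overexpressing KB-V-1 cells (>500-fold higher MDR1 mRNA). Cells were treated in triplicate for 16 h across 10 000 to 0.1 nM (11-point, half-log series; 0.1% DMSO final). Total nucleolin was bead-captured from lysates and phospho-nucleolin detected by TG3 antibody plus a ruthenium-labelled secondary. Ratio = IC50 (KB-V-1) / IC50 (KB-3-1).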

Calls of active or inactive are those of the source. The rule behind the calls is not given here.

Sequence of Kinesin-like protein KIF14 (Q15058 whole entry): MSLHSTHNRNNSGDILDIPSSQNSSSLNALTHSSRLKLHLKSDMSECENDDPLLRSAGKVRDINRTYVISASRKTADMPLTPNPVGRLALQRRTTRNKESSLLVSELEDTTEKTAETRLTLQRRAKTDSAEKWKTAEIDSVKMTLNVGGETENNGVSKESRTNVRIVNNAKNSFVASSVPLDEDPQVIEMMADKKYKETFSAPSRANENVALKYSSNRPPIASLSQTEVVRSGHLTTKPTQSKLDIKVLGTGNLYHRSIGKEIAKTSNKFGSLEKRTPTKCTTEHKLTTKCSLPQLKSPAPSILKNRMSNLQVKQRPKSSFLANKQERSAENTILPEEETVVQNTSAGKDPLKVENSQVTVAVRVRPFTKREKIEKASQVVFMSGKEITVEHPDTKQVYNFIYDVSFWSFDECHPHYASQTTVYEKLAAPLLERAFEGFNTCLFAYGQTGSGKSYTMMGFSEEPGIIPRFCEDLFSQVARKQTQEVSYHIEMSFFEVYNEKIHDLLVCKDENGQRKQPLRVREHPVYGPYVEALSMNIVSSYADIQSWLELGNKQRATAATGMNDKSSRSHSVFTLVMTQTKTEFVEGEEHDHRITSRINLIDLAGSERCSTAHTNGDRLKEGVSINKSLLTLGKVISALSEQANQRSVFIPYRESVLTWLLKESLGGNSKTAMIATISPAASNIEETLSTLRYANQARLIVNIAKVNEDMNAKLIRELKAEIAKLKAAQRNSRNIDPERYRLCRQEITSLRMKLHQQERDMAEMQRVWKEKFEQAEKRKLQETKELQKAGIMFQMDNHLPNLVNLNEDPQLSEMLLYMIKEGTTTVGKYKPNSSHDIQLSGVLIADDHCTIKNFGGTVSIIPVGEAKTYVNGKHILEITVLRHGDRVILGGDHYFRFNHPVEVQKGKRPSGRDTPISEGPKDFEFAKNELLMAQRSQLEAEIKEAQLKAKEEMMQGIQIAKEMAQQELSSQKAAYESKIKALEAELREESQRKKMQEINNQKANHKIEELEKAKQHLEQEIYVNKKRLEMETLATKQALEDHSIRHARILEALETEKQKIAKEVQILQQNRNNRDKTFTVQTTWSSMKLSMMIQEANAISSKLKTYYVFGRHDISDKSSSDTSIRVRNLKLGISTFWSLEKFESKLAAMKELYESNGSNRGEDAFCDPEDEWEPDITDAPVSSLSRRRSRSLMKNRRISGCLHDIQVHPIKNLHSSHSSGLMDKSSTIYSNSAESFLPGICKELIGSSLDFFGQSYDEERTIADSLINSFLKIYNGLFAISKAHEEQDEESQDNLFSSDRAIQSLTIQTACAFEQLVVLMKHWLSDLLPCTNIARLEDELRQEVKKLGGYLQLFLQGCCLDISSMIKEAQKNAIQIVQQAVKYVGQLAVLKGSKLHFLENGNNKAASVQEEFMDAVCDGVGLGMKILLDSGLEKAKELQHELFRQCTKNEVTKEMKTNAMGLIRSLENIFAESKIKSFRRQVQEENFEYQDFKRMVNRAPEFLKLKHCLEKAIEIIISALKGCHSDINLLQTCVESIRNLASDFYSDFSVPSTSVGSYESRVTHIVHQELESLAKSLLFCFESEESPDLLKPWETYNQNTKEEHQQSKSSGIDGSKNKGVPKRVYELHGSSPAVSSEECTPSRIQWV
Sequence of Voltage-gated inwardly rectifying potassium channel KCNH2 (Q12809 whole entry): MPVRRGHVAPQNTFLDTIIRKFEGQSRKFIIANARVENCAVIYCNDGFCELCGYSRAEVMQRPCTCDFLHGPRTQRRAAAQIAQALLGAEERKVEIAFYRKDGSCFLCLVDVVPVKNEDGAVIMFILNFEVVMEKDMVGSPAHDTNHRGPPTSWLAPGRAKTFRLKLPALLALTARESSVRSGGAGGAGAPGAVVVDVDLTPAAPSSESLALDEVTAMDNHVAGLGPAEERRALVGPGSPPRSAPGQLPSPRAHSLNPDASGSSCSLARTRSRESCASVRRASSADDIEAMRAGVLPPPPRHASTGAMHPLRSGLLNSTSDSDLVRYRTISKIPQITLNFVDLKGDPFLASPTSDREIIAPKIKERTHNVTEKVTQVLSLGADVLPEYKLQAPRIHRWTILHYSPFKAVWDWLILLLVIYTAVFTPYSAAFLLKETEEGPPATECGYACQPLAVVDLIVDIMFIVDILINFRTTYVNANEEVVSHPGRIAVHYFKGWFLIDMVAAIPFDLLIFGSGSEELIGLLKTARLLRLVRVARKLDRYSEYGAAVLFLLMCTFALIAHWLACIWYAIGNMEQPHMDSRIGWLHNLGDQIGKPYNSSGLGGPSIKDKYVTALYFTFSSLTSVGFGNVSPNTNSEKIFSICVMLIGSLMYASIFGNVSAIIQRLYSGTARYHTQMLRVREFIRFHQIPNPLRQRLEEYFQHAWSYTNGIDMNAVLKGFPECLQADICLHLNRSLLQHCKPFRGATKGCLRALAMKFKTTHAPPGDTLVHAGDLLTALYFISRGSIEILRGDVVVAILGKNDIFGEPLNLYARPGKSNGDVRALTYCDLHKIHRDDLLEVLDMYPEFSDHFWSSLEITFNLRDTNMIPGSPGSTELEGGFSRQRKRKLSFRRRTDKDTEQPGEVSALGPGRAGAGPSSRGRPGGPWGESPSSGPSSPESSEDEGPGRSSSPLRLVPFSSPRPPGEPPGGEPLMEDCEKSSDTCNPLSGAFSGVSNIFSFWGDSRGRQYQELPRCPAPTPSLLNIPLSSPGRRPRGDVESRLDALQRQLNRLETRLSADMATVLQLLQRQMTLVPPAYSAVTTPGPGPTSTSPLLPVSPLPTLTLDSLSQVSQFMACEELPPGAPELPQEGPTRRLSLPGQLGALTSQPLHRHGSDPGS

On to `CN1CC[C@H](N(C)C(=O)N2CC(c3cc(F)ccc3F)=C[C@@]2(CO)c2ccccc2)[C@H](F)C1`, for which the clearance in data set [1] is 23.1 mL/min/kg. Also, the IC50 in data set [2] is 20.5 µM; in data set [7], more than 50 µM; in [14], more than 50 µM; in data set [16], more than 50 µM; in data set [17] it was more than 50 µM. In addition, the Vd in data set [3] was determined as 2.3 L/kg; in data set [8], 3 L/kg; in data set [11], 1.6 L/kg. This molecule gave an EC50 in [4] of 0.0053 µM. The half-life is 1 h in [5] and 2 h in data set [15]. In addition, the Activity result in data set [6] was “Toxic”; in data set [13], “Non-toxic”. The outcome in data set [9], in [10] and in data set [12] was Active. Besides, the Ratio in [18] was found to be 4.5.

One may read the clearance as the volume of plasma or blood freed of the substance per unit of time. A word on the IC50: it is the concentration that inhibits the measured activity by half. In general, EC50 refers to the concentration needed to bring the measured effect to its halfway point. The term half-life denotes the time in which the quantity being followed falls by half.

Values taken from ChEMBL document CHEMBL1155077, “Kinesin spindle protein (KSP) inhibitors. 9. Discovery of (2S)-4-(2,5-difluorophenyl)-n-[(3R,4S)-3-fluoro-1-methylpiperidin-4-yl]-2-(hydroxymethyl)-N-methyl-2-phenyl-2,5-dihydro-1H-pyrrole-1-carboxamide (MK-0731) for the treatment of taxane-refractory cancer” (J Med Chem, 2008).
